Assay outcomes (PubChem BioAssay)
PREPL inhibitor: human PREPL enzyme inhibition | 0.68% of 320,000 active | AID 2751 | recombinant PREPL, fluorescence polarization activity-based probe | inhibition, % at 5.96 µM | Q4J6C6; in the data active = inhibition above about 43%
MC4R ag barr: activates human MC4R beta-arrestin recruitment | P32245 | U2OS MC4R beta-arrestin complementation, luminescence; percent of melanotan II response, DMSO zero | activation, % at 8.9 µM | 0.98% of 360,000 active | AID 540308;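 active = activation above a per-plate cutoff, the mean activation of sample wells on that plate plus 3 SD, cut at about 8% in these data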
NTR1 agonist: activates human neurotensin receptor 1. P30989. AID 493036. NTR1-U2OS beta-arrestin-GFP spot imaging, agonist mode. 0.17% of 330,000 active. activation, % at 20 µM;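 active = activation at or above 40% of the spot to cytoplasm intensity ratio, with at least 20 cells analyzed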
m5-HT2A agonist: mouse HTR2A agonism via beta-arrestin recruitment; P35363; activation, % at 7.6 µM; CHO-K1 mHTR2A beta-arrestin complementation, luminescence; percent of 30 µM serotonin response; 0.66% of 360,000 active;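 active = activation above a run cutoff, the mean activation of all tested compounds plus 3 SD, cut at about 14% in these data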
Target sequence (P35363 whole entry, looked up): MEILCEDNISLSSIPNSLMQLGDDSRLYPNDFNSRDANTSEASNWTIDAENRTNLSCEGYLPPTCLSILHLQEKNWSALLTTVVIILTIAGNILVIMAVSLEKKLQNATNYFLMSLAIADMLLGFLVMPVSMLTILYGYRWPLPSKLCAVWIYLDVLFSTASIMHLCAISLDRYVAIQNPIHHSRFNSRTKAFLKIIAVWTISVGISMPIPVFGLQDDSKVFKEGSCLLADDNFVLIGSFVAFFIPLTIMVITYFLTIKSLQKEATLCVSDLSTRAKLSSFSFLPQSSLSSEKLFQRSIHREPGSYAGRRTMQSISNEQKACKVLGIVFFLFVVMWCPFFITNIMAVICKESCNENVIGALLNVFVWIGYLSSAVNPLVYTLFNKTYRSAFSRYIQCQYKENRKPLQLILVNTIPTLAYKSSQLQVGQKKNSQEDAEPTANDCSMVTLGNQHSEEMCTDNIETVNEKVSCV
MC4R antagonist: antagonists of human melanocortin 4 receptor (MC4R); P32245; 0.48% of 360,000 active; inhibition, % at 6.5 µM; MC4R-expressing cells, MTII-stimulated cAMP, LANCE TR-FRET;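 active = inhibition above its plate's cutoff, the mean of tested wells on that plate plus 3 SD, cut at about 29% in these data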
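Assay system: U2OS-MC4R stable cell line; Also added: Melanotan II; Technique: Eu-cAMP/anti-cAMP TR-FRET, emission 671 nm; Times: 30-min compound, 1-h challenge, 1-h detection, room temperature.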
Lipid droplet: modulators of hepatic lipid droplet formation; AML12 mouse hepatocytes, oleate lipid droplets, BODIPY imaging; inhibition, % at 6.5 µM; 0.4% of 240,000 active;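 active = lipid droplet intensity inhibited by at least 50%, with more than 500 cells counted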
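Test system: AML12 hepatocytes (mouse); reagent: oleate loading, 100 µM; dosing: one dose, 6.5 µM compound; incubation: overnight exposure; signal: fluorescence imaging, 20x objective, two fields per well; read-out basis: % inhibition of corrected integrated BODIPY droplet signal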
MC4R barr ag: human MC4R beta-arrestin agonism confirmation; AID 602192; activation, % at 8.9 µM; shares compounds with MC4R ag barr; U2OS MC4R beta-arrestin recruitment, luminescence; scaled DMSO 0%, Melanotan II 100%; 31% of 2,400 active;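 active = mean activation across replicates above the hit cutoff set in the earlier primary screen, cut at about 8% in these data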
MOR-DOR barr ag: OPRM1-OPRD1 heterodimer agonism counter-screen; 5.8% of 2,400 active; AID 602194; shares compounds with MC4R ag barr; activation, % at 9.2 µM; U2OS PathHunter beta-arrestin, beta-gal luminescence; percent of deltorphin B response, DMSO zero;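 active = mean activation across replicates exceeds the hit threshold derived in the earlier primary screen, cut at about 18% in these data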
Large screens that a line does not name were inactive (follow-up assays come after a bar, where shown). Compounds with a hit are over-represented: about 2.7% of the library has one in this group of screens.

COC(=O)c1cccc(Nc2nc(-c3cccnc3)nc3ccccc23)c1	none
C[N+](C)(C)C(Cc1ccccc1)C(=O)[O-] (stereo unspecified)	none
COc1ccc(-n2nnnc2C(c2cc3ccccc3o2)N2CCN(C/C=C/c3ccccc3)CC2)cc1 (stereo unspecified)	none (no result: PREPL inhibitor, MC4R ag barr, NTR1 agonist, MC4R antagonist, Lipid droplet)
Cc1ccc(S(=O)(=O)Nc2ccc(-c3nc4ccc(C)cc4s3)cc2)cc1	MC4R ag barr 14 | MC4R barr ag 15 | MOR-DOR barr ag inactive
CCc1ccc(NC(=O)c2ccc3c(c2)C(=O)N(CCOC)C3Nc2ccc(CC)cc2)cc1 (stereo unspecified)	MC4R ag barr 12 | MC4R barr ag inactive | MOR-DOR barr ag inactive
CC(C1CC2CCC1C2)n1c(COc2ccccc2F)nnc1SCC(N)=O (stereo unspecified)	none (no result: Lipid droplet)
COC(=O)c1c(NC(=O)CSc2ncnc3ccccc23)sc(C)c1C	MC4R ag barr 15 (no result: Lipid droplet) | MC4R barr ag inactive | MOR-DOR barr ag inactive
Cc1ccc(C(C)C)c(OCc2nn(CC(=O)c3ccc(Cl)cc3)c3[n+]2CCCCC3)c1	MC4R ag barr 40 | MC4R barr ag 19 | MOR-DOR barr ag 34
CCOc1cc(NC(=S)NCC(C)C)c(OCC)cc1NC(=O)c1cccs1	MC4R ag barr 14.6 | MC4R barr ag inactive | MOR-DOR barr ag inactive
COc1ccc(S(=O)(=O)Nc2c(NC3CCCCC3)c3ccccc3oc2=O)cc1Cl	none
Cc1ccc2c(COC(=O)c3ccccc3Br)cc(=O)oc2c1	MC4R ag barr 9.7 | MC4R barr ag inactive | MOR-DOR barr ag inactive
O=C(Cn1nnc(-c2ccc(F)cc2)n1)NC(=O)NC1CCCCC1	MC4R ag barr 9.7 (no result: PREPL inhibitor, NTR1 agonist, Lipid droplet) | MC4R barr ag inactive | MOR-DOR barr ag inactive
Cc1csc2c(=O)sc(NC(=O)c3ccco3)nc12	none
O=C1C2=C(NC(=S)NC2c2ccc(Cl)cc2)NC(c2ccc(Cl)cc2)N1c1ccc(Cl)cc1 (stereo unspecified)	MC4R ag barr 19 (no result: Lipid droplet) | MC4R barr ag 29 | MOR-DOR barr ag inactive
N#Cc1c(-c2cccc(Br)c2)cc(-c2cccnc2)nc1N	MC4R ag barr 32 | MC4R barr ag inactive | MOR-DOR barr ag inactive
O=C(Cn1c(=O)oc2cc(S(=O)(=O)N3CCCC3)ccc21)N1CCN(c2ccccc2)CC1	none (no result: Lipid droplet)
COc1ccc2cc(C(=O)N3CCC(Cc4ccccc4)CC3)[nH]c2c1	MC4R ag barr 10 | MC4R barr ag inactive | MOR-DOR barr ag inactive
Cc1sc2nc(CSc3cccc(C(F)(F)F)c3)[nH]c(=O)c2c1C	MC4R ag barr 16 | MC4R barr ag inactive | MOR-DOR barr ag inactive
Cc1nc(N2CCCCC2)nc(N2CCCCC2)c1C=O	none
CCc1ccc(S(=O)(=O)/N=C2\C=CC(=O)c3ccccc32)cc1	none (no result: MC4R ag barr, m5-HT2A agonist, MC4R antagonist)
CCNC1=C(Cl)C(=O)c2ccccc2C1=O	none
O=C(Nc1ccc(Cl)c([N+](=O)[O-])c1)Nc1nc2ccccc2s1	none (no result: MC4R ag barr, m5-HT2A agonist, MC4R antagonist)
CCOC(=O)C1CCN(CC(O)COc2ccc(S(=O)(=O)N3CCCC3)cc2[N+](=O)[O-])CC1 (stereo unspecified)	none (no result: PREPL inhibitor, Lipid droplet)
Cc1ccc(NC(=O)C(C)c2ccc(-c3ccccc3)c(F)c2)c(C)c1 (stereo unspecified)	MC4R ag barr 9.6 | MC4R barr ag inactive | MOR-DOR barr ag inactive
COc1ccc(C2CC(c3cccs3)=NN2C(=O)CCl)cc1OC (stereo unspecified)	none
Cc1ccc(NC(=O)C(C)OC(=O)CCC2CCCCC2)cc1 (stereo unspecified)	MC4R ag barr 10.5 (no result: Lipid droplet) | MC4R barr ag inactive | MOR-DOR barr ag inactive
CCC1CN(C(=O)Nc2ccc(C)cc2)c2cc(C)ccc2O1 (stereo unspecified)	MC4R ag barr 10.6 | MC4R barr ag inactive | MOR-DOR barr ag inactive
CCOC(=O)C1=C(COC(=O)CCOc2cc(C)ccc2C)NC(=O)NC1C (stereo unspecified)	none (no result: Lipid droplet)
CC1c2ccccc2N(S(=O)(=O)c2ccccc2)C1C (stereo unspecified)	none (no result: PREPL inhibitor, NTR1 agonist, Lipid droplet)
